Data: paper PMC5430754 (Acta Pharmaceutica Sinica. B, 2017)
Where two headings read alike, the source gives them in different places. Values belong to the compound of their own block, whether it stands above or below them.

Columns and labels:
sucrase = sucrase (Rattus norvegicus, UniProt P23739); experiment: α-glucosidase; format: biochemical; conditions: for Sucrase Inhibition (%): at the concentration of 10^—5 mol/L
[1] = target: T1, porcine pancreatic lipase (Sus scrofa, UniProt P00591); experiment: lipase inhibitory activity; format: biochemical; conditions: for Lipase Inhibition (%): at the concentration of 10^—5 mol/L; for inhibition at 10 µM: 1 h, read-out: Lipase Inhibition (%)
T1 sequence (P00591 1-450): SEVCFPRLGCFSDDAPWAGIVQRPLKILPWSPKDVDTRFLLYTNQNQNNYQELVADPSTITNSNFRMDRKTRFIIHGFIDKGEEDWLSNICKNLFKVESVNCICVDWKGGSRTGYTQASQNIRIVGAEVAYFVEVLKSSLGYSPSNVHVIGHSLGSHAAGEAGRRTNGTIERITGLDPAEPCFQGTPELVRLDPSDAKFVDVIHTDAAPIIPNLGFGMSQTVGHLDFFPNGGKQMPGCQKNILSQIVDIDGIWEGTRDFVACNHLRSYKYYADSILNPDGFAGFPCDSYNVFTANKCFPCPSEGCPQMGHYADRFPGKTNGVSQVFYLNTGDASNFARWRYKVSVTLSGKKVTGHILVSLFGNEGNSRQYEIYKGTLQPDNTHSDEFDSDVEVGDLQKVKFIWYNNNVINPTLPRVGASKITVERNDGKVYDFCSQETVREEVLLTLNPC

maltase = experiment: α-glucosidase; format: biochemical, Rat; conditions: for Maltase Inhibition (%): at the concentration of 10^—5 mol/L; for IC50: read-out: Maltase IC50, isolated compounds
Procedure, shortened: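 Rat small-intestinal brush-border membrane vesicles, suspended in 0.1 mol/L phosphate buffer pH 6.0, served as the α-glucosidase source. Enzyme, substrate and test compound were incubated in the same buffer for 30 min at 37 °C. The reaction was stopped by heating to 80–85 °C for 3 min. Released glucose was measured by the glucose oxidase method. Triplicates at five concentrations gave IC50 from dose–response curves; % inhibition was measured at 10⁻⁵ mol/L.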

[2] = read-out: Sucrase IC50, isolated compounds

Chain of sucrase (P23739 whole entry): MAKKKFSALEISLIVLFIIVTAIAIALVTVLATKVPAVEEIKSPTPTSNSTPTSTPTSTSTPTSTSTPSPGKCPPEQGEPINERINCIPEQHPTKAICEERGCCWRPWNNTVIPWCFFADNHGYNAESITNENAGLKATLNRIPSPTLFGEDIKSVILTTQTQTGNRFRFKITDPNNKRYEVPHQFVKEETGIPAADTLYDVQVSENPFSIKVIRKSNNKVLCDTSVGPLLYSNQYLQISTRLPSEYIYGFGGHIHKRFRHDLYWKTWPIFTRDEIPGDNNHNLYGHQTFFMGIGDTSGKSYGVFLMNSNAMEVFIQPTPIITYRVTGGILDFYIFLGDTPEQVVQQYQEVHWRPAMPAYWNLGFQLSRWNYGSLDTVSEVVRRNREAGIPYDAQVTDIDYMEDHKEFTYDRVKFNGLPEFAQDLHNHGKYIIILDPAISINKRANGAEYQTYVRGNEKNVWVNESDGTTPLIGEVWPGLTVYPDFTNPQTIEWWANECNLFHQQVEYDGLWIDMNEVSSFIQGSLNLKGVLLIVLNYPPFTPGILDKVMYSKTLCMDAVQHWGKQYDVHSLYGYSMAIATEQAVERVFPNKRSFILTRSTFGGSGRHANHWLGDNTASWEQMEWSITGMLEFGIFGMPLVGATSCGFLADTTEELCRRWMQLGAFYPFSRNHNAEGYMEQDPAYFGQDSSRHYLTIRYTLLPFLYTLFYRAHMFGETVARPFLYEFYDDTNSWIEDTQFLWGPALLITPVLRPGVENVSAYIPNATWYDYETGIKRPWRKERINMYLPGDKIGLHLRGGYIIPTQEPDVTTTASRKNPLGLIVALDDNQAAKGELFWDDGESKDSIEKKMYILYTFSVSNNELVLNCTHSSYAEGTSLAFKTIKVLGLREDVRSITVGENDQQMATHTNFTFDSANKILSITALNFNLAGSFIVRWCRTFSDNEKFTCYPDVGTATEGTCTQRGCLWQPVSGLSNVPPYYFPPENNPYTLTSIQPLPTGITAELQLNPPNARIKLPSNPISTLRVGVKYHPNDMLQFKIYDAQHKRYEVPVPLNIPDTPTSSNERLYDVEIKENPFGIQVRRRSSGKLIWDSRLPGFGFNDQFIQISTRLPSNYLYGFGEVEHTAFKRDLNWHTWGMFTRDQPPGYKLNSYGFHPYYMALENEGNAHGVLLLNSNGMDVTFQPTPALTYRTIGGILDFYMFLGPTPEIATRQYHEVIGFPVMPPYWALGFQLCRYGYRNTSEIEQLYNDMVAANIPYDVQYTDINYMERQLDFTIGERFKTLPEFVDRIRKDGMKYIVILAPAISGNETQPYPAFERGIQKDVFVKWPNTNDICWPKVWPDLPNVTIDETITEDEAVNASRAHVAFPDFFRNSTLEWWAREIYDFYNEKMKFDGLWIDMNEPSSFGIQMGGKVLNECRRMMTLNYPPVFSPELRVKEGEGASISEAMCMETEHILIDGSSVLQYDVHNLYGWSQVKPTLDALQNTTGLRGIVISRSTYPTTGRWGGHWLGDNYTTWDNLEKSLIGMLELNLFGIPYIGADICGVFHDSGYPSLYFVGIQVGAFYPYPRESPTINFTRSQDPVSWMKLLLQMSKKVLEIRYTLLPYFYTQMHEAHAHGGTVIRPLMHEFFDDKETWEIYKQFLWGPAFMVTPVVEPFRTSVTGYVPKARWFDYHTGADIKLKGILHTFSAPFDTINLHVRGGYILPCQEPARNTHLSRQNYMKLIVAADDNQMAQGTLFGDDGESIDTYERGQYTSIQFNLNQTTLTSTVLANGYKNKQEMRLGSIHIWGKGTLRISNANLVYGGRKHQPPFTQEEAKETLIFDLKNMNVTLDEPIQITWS

- Sucrase Inhibition (%) (sucrase): 71.3%
- IC50 (sucrase; [2]): 62.1 µM
- Lipase Inhibition (%) [1]: 41.6%
SMILES: O=C(/C=C/c1ccc(O)cc1)O[C@@H]1Cc2c(O)cc(O)cc2O[C@@H]1c1ccc(O)c(O)c1 [Compound 2, (–)-epicatechin-3-O-(E)-coumarate]

- Sucrase Inhibition (%) (sucrase): 21.5%
- Lipase Inhibition (%) [1]: 64.9%
- IC50 ([1]; read-out: Lipase IC50, isolated compounds): 39.7 µM
- Maltase Inhibition (%) (maltase): 16.1%
SMILES: Oc1cc(O)c2c(c1)O[C@H](c1ccc(O)c(O)c1)[C@@H](O)C2 [Compound 4, (+)-catechin]

- IC50 [1]: 32.2 µM
- inhibition at 10 µM [1]: 70.4%
- Maltase Inhibition (%) (maltase): 48.5%
SMILES: Oc1cc(O)c2c(c1)O[C@H](c1ccc(O)c(O)c1)[C@H](O)C2 [Compound 6, (–)-epicatechin]

More lines, now with the values behind:

SMILES: O=C(/C=C\c1ccc(O)cc1)O[C@@H]1Cc2c(O)cc(O)cc2O[C@@H]1c1ccc(O)c(O)c1 [Compound 1, (–)-epicatechin-3-O-(Z)-coumarate]
- Sucrase Inhibition (%) (sucrase): 45.4%
- Lipase Inhibition (%) [1]: 42.6%
- Maltase Inhibition (%) (maltase): 71.8%
- IC50 (maltase): 49.7 µM

SMILES: O=C(/C=C/c1ccc(O)c(O)c1)O[C@@H]1Cc2c(O)cc(O)cc2O[C@@H]1c1ccc(O)c(O)c1 [Compound 3, (–)-epicatechin-3-O-(E)-caffeate]
- Sucrase Inhibition (%) (sucrase): 64.5%
- IC50 (sucrase; [2]): 107 µM
- Lipase Inhibition (%) [1]: 36.3%

SMILES: O=C1c2c(O)cc(O)cc2O[C@H](c2cc(O)c(O)c(O)c2)[C@H]1O [Compound 5, ampelopsin]
- IC50 (sucrase): 74.6 µM
- inhibition at 10 µM (sucrase; 0.5 h, read-out: Sucrase Inhibition (%)): 90.4%
- IC50 [1]: 20.4 µM
- inhibition at 10 µM [1]: 92.1%
- Maltase Inhibition (%) (maltase): 92.0%
- IC50 (maltase): 200 µM
